Most compounds without a hit are left out; they make up all but 4.1% or so of the library.
APP 5'UTR act – APP 5'UTR luciferase reporter activation | activation, % at 2 µM | AID 1276 | actives 1% (n = 190,000) | SH-SY5Y APP 5'UTR luciferase reporter, luminescence; zero percent = DMSO vehicle wells;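 active = activation above a set limit, based on mean plus 3 SD of controls, cut at about 140% in these data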
NF-kB neuron act – NF-kB expression increase, human neuronal cells | fold change at 12.5 µM | NF-kB reporter expression; stronger effect = higher value | actives 1.6% (n = 190,000); in the data active = fold change above about 3.3
FLuc act counter – firefly luciferase counter-screen for stimulation assays; P08659; ATPlite luciferase biochemical, luminescence, 10 min; 0 = ATP-free wells, 1 = DMSO control; activation factor at 10 µM; 200,000 tested, under 10 active;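 active = luciferase activation factor, scaled between plate controls, of at least 2 with compound at 10 µM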
Target sequence (P08659 whole entry, looked up): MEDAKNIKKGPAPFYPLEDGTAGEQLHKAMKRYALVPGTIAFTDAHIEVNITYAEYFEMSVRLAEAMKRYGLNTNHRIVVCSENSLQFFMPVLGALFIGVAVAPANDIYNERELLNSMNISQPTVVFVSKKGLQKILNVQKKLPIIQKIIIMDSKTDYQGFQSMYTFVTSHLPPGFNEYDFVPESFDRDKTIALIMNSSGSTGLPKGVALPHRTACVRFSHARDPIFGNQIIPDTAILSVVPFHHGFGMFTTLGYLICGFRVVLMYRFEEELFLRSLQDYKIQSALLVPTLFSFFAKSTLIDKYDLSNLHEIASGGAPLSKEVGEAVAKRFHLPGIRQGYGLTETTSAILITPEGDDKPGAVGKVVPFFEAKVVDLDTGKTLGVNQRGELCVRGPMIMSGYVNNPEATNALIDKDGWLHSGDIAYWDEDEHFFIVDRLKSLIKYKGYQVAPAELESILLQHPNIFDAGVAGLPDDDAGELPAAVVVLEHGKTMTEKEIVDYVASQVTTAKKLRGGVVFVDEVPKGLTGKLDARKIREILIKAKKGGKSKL
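Material: Luciferase/luciferin reagent mix; Doses: test compounds dosed from 2 mM stocks in 100% DMSO; Schedule: 10 min incubation after luciferase reagent addition, room temperature; Measured by: luminescence from luciferase reaction; Read-out: luminescence gain marking luciferase activators.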
FLuc inh counter – inhibits firefly luciferase, flagging false hits in luciferase inhibition screens. P08659. ATPLite firefly luciferase biochemical luminescence, 10 min. inhibition, % at 10 µM. actives 1.5% (n = 200,000). AID 1006;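 active = inhibition above about 50% when tested at 10 µM, limit read from the data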
STAT1 act – activators of IFN-gamma induced STAT1 signaling. actives 2.6% (n = 200,000). NIH 3T3 STAT1-luciferase reporter, luminescence; 100% = IFN-gamma alone, no compound. activation (% of control), % at 5.5 µM;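 active = activation above the screen-wide mean activation plus 3 SD, cut at about 130% in these data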
A number is an active result; n = inactive; x = not tested or not shown.

SMILES	APP 5'UTR act	NF-kB neuron act	FLuc act counter	FLuc inh counter	STAT1 act
O=C1c2ccccc2NC(c2ccco2)N1/N=C/c1ccco1 (stereo not drawn)	n	n	n	n	n
CC(=O)Oc1ccc(Cl)cc1/C=C/c1ccc2ccccc2n1	n	7.3	n	n	n
Cc1cc(C)c2nc(NC(=O)c3cc(C)on3)sc2c1	n	n	n	n	n
COc1ccccc1Oc1ccc(N/C=C/C(=O)C(C)(C)C)cc1	n	n	n	n	n
CN(C)S(=O)(=O)Oc1cccc(C(=O)Nc2ccc(Cl)c(Cl)c2)c1	174.4	4.23	n	n	137.4
CCOC(=O)c1ccccc1NC(=O)CSc1nc2c(c(=O)n(C)c(=O)n2C)n1C	n	n	n	n	n
c1ccc(Sc2ncnc3c2oc2ccccc23)cc1	n	n	n	n	144.3
COc1cccc(-c2noc(-c3ccc(Br)o3)n2)c1	n	3.6	n	n	136
CC1(C)CC(=O)c2cnc(N3CCc4ccccc4C3)nc2C1	n	n	n	n	133
OCCCNc1nc(-c2ccc(Cl)cc2)nnc1-c1ccccc1	n	n	n	n	n
Cc1ccc(-c2cc(=O)c3cc(C)ccc3[nH]2)cc1	n	5.8	n	93.3	146.4
O=C(O/N=C1/CCCc2occc21)c1ccccc1	n	n	n	70	n
Cc1ccc(C=C2C(=O)c3ccccc3C2=O)o1	n	n	n	84	n
Cc1ccnc(NC(c2cccnc2)c2ccc3cccnc3c2O)c1 (stereo not drawn)	n	n	n	n	n
CC(=O)Cc1nsc(Nc2ccc(F)cc2)n1	n	n	n	n	n
O=C(Nc1ccccc1)N(Cc1ccc(Cl)cc1)CC(O)C(F)(F)F (stereo not drawn)	n	n	n	n	n
COCCCn1c(=S)[nH]c2ncccc2c1=O	n	n	n	n	n
COc1ccc(OCc2cccc(C(=O)O)c2)cc1	x	8.6	n	83	x
Cc1ccc(-c2nc(-c3cccnc3)no2)cc1	n	6.3	n	66	n
CCOc1ccc(N2Cc3ncccc3C2=O)cc1	n	n	n	n	140
Cc1ccc2nc3c(c(C(=O)OCC(=O)N(C)C4CCS(=O)(=O)C4)c2c1)CCCC3 (stereo not drawn)	n	n	n	n	n
O=C(Nc1ccc2c(c1)OCO2)Nc1ccc(Br)cn1	n	n	n	n	149
Fc1ccccc1-c1ccc(/C=N/Nc2nc3ccccc3[nH]2)o1	n	n	n	93	n
O=C(C1CCN(S(=O)(=O)c2cccc3nsnc23)CC1)N1CCCc2ccccc21	n	n	n	n	n
COC(=O)C1C(=O)/C(=C/N(C)C)C(=O)CC1(C)C (stereo not drawn)	n	6.2	n	n	n
SMILES	APP 5'UTR act	NF-kB neuron act	FLuc act counter	FLuc inh counter	STAT1 act
O=c1[nH]c(CSc2ccccn2)nc2ccccc12	n	n	n	n	135
Clc1ccc(-c2nnc3n2CCCCC3)cc1	n	n	n	n	n
COc1cccc(C(=O)NC(C)C(c2cccs2)N2CCOCC2)c1 (stereo not drawn)	n	n	n	n	n
CSc1nc(-c2ccco2)nn1C(=O)c1ccc(C)cc1	n	n	n	n	n
CC(C)c1ccc(NC(=O)C(=O)C2C(=O)Nc3ccccc32)cc1 (stereo not drawn)	n	n	n	52	n
COc1ccc(-c2ccc(-c3nnn(CC(=O)N4CCOCC4)n3)cc2)cc1	n	n	n	74	n
N#Cc1sc2nc3c(cc2c1N)CCCC3	n	n	n	n	n
N/C(=N\OC(=O)c1ccc2ccccc2c1)c1ccc(Br)cc1	n	n	n	n	n
COc1ccc(NC(=O)CSc2nc(N)c3cc4c(nc3n2)CCCC4)cc1	n	n	n	62	n
Cc1c(-c2ccccc2)n[nH]c1C(=O)NN	n	n	n	n	n
CN(C)c1ccccc1C(=O)c1ccccc1N(C)C	n	n	n	n	132
Cc1cc(SCCOc2ccccc2)nc(N)n1	n	n	n	n	129
CCOc1ccc2nc(N/C(N)=N/C(=S)Nc3ccc(OC)cc3)nc(C)c2c1	n	x	n	n	n
O=C(NN1CCCCC1)c1cccc(COc2ccc(Cl)cc2)c1	n	n	n	n	130
CC(C)(C)c1ccc(-c2nc(-c3ccncc3)no2)cc1	216	n	n	n	130
COc1ccc2c(c1)CCc1cc(C(=O)N3CCN(c4ccc(N5CCOCC5)nn4)CC3)sc1-2	n	n	n	n	n
CCOC(=O)c1cnc2ccccc2c1Nc1cccc(C(=O)O)c1	n	n	n	86.1	n
CC1=NC(=O)C(N=Nc2ccccc2C(=O)O)N1c1ccccc1 (stereo not drawn)	n	n	n	n	n
Cc1ccc(NC2=Nc3ccccc3CS2)cc1	184	5.6	n	69	n
Cc1ccc(C)c(Nc2ncnc(N)c2[N+](=O)[O-])c1	n	n	n	n	n
COC(=O)Cc1ccc2oc(-c3cccnc3)nc2c1	n	n	n	n	n
COc1cc(/C=N/Nc2nc3ccccc3o2)cc(OC)c1O	n	n	n	n	n
Cc1cc(NC(=O)c2cccc(F)c2)ncc1NC(=O)c1ccco1	140	3.6	n	n	n
CCn1cc([N+](=O)[O-])c(C(=O)Nc2ccc3c(c2)OCCO3)n1	n	n	n	56	n
Cc1nc2c(ccc3nc(NC(=O)C4CC4)sc32)s1	n	4.7	n	n	156
SMILES	APP 5'UTR act	NF-kB neuron act	FLuc act counter	FLuc inh counter	STAT1 act
C/C(=N\NC(=O)c1ccccn1)C12CC3CC(CC(C3)C1)C2	n	n	n	n	149.9
COc1ccc(/C=C/C(=O)c2c(C)nc3ccccn23)cc1	n	n	n	n	140.9
COc1cccc(OC)c1C(=O)Nc1nc2ccc([N+](=O)[O-])cc2s1	n	x	n	n	n
Cc1cc(C(=O)CSc2nnc(N)s2)c(C)n1Cc1ccco1	235	4.1	n	80	n
CCc1ccc(NC(=O)CSc2nc3c(c(=O)n(C)c(=O)n3C)n2C)cc1	n	n	n	n	n
Cc1ccsc1/C=N/NC(=O)c1ccc(-n2cccc2)cc1	n	n	n	n	129
Cc1ccc(C(=O)N2CCC(Cc3ccccc3)CC2)cc1[N+](=O)[O-]	n	n	n	n	n
Cc1n[nH]c(C)c1CCc1nc2c3ccccc3nc(SCC(N)=O)n2n1	n	n	n	n	n
CCOC(=O)c1ccc(Nc2ccc([N+](=O)[O-])cn2)cc1	n	n	n	n	n
CCOc1ccc(OCc2cccc(C(=O)N3CCCCCC3)c2)cc1	n	n	n	67	n
c1ccc(-c2noc(CN3CCN(c4ccccc4)CC3)n2)cc1	x	n	n	n	n
CN(C)c1ccc(S(=O)(=O)c2ccc(Cl)cc2)cc1	n	n	n	n	n
CCOC(=O)c1ccc(Nc2nc(=O)c3cccnc3s2)cc1	n	4.1	n	n	n
CCOC(=O)CSc1cc(C)nc(N)n1	n	n	n	n	n
O=C(NS(=O)(=O)c1ccc2c(c1)OCCO2)c1ccccc1	n	n	n	n	n

Screening results from PubChem BioAssay.
